# ChEMBL document CHEMBL1145384, “Novel C-6 fluorinated acyclic side chain pyrimidine derivatives: synthesis, (1)H and (13)C NMR conformational studies, and antiviral and cytostatic evaluations” (J Med Chem, 2007)
# Active and inactive are the calls of the source. The rule behind the calls is not given here.
# Columns and labels:
# [1] = test system: Human betaherpesvirus 5; experiment: Antiviral activity against human cytomegalovirus AD169 in HEL cells assessed as reduction of plaque formation after 7 days; type: functional, organism-based; conditions: Human betaherpesvirus 5, AD169, HEL, 168 h
# Summary of the method: (§1)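 Confluent HEL fibroblasts infected with HCMV (Davis or AD-169) at 100 PFU per well; after 2 h adsorption, residual virus removed and medium with serial compound concentrations added (duplicate wells). Incubated 7 days; EC50 taken as concentration reducing plaque formation by 50%.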
# [2] = test system: Human betaherpesvirus 5; experiment: Antiviral activity against human cytomegalovirus Davis in HEL cells assessed as reduction of plaque formation after 7days; type: functional, organism-based; conditions: Human betaherpesvirus 5, Davis, 168 h; summary of the method: as §1
# [3] = test system: Human alphaherpesvirus 3; experiment: Antiviral activity against thymidine kinase expressing Varicella-Zoster virus OKA assessed as reduction of plaque formation; type: functional, organism-based; conditions: Human alphaherpesvirus 3, OKA
# [4] = test system: Human alphaherpesvirus 3; experiment: Antiviral activity against thymidine kinase deficient Varicella-Zoster virus 07/1 assessed as reduction of plaque formation; type: functional, organism-based; conditions: Human alphaherpesvirus 3, 07/1
# Summary of the method: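 Plaque reduction assay in HEL cells against TK+ (OKA) and TK- (07/1) VZV strains; virus input 100 PFU; EC50 as concentration giving 50% plaque reduction.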
# [5] = Cytotoxicity against HEL cells assessed as cell morphology after 7 days; type: cell-based; conditions: human
# Summary of the method: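 Uninfected confluent HEL cultures exposed to compounds; MCC recorded as lowest concentration producing a microscopically detectable alteration of normal cell morphology at day 7.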
# [6] = Cytotoxicity against HEL cells assessed as cell growth after 7 days; type: cell-based; conditions: human
# [7] = test system: Human respirovirus 3; experiment: Antiviral activity against parainfluenza 3 virus in Vero cells assessed as reduction of virus plaque formation after 7 days; type: functional, organism-based; conditions: Human respirovirus 3, Vero, 168 h
# [8] = test system: Mammalian orthoreovirus 1; experiment: Antiviral activity against reovirus1 virus in Vero cells assessed as reduction of virus plaque formation after 7 days; type: functional, organism-based; conditions: Mammalian orthoreovirus 1, Vero, 168 h
# [9] = test system: Sindbis virus; experiment: Antiviral activity against sindbis virus in Vero cells assessed as reduction of virus plaque formation after 7 days; type: functional, organism-based; conditions: 168 h
# [10] = test system: Punta Toro virus; experiment: Antiviral activity against Punta Toro virus in Vero cells assessed as reduction of virus plaque formation after 7 days; type: functional, organism-based; conditions: 168 h
# [11] = test system: Coxsackievirus B4; experiment: Antiviral activity against coxsackie B4 virus in HeLa cells assessed as reduction of virus plaque formation after 7 days; type: functional, organism-based; conditions: Enterovirus B, 168 h
# [12] = test system: HEp-2; experiment: Growth inhibition of Hep2 cells after 72 hrs by MTT assay; type: functional, cell-based; conditions: Homo sapiens, HEp-2, 72 h
# Summary of the method: (§2)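 Tumor lines grown as monolayers in DMEM with 10% FBS, 2 mM L-glutamine and penicillin. Freshly diluted compounds added, solvent tested at matching concentrations; after 72 h growth measured by MTT. IC50 obtained by linear regression of concentrations bracketing 50% growth; mean of three separate experiments.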
# [13] = test system: HeLa; experiment: Growth inhibition of HeLa cells after 72 hrs by MTT assay; type: functional, cell-based; conditions: Homo sapiens; summary of the method: as §2
# [14] = test system: MIA PaCa-2; experiment: Growth inhibition of MiaPaCa2 cells after 72 hrs by MTT assay; type: functional, cell-based; conditions: Homo sapiens, MIA PaCa-2, 72 h; summary of the method: as §2
# [15] = test system: SW-620; experiment: Growth inhibition of SW620 cells after 72 hrs by MTT assay; type: functional, cell-based; conditions: Homo sapiens, SW-620, 72 h; summary of the method: as §2
# [16] = test system: MCF7; experiment: Growth inhibition of MCF7 cells after 72 hrs by MTT assay; type: functional, cell-based; conditions: Homo sapiens, MCF7, 72 h; summary of the method: as §2
# [17] = test system: L1210; experiment: Growth inhibition of mouse L1210 cells after 72 hrs by MTT assay; type: functional, cell-based; conditions: L1210, 72 h
# [18] = Growth inhibition of human Molt4/C8 cells after 72 hrs by MTT assay; type: functional, cell-based; conditions: MOLT-4, 72 h
# [19] = test system: CCRF-CEM; experiment: Growth inhibition of human CEM cells after 72 hrs by MTT assay; type: functional, cell-based
# [20] = test system: WI-38; experiment: Growth inhibition of human WI38 fibroblasts at 0.1 uM after 72 hrs by MTT assay; type: functional, cell-based
Compound,EC50 [1] [µM],EC50 [2] [µM],EC50 [3] [µM],EC50 [4] [µM],MCC at 168 h [5] [µM],CC50 at 168 h [6] [µM],EC50 [7] [µM],EC50 [8] [µM],EC50 [9] [µM],EC50 [10] [µM],EC50 [11] [µM],IC50 [12] [µM],IC50 [13] [µM],IC50 [14] [µM],IC50 [15] [µM],IC50 [16] [µM],IC50 [17] [µM],IC50 [18] [µM],IC50 [19] [µM],Activity [20]
COc1nc(CBr)c(Br)c(OC)n1,> 100,> 100,> 100,> 100,> 100,38.7,> 8,> 8,> 8,> 8,> 40,7,18,2,1,8,38,97,28,inactive
COc1nc(C)c(Br)c(OC)n1,> 100,> 100,> 100,88,≥ 100,18,> 200,> 200,> 200,> 200,> 200,> 100,> 100,> 100,> 100,> 100,> 200,> 200,> 200,
COc1nc(CC(C)(O)C(F)(F)F)c(-c2ccccc2)c(OC)n1 (centres undefined),> 0.8,> 0.8,> 20,> 20,4,35,> 40,> 40,> 40,> 40,> 40,19,17,20,20,> 17,82,118,70,
COc1cc(CC(O)(c2ccc(F)cc2)c2ccc(F)cc2)nc(OC)n1,> 100,> 100,> 100,> 100,> 100,> 100,> 40,> 40,> 40,> 40,> 40,> 100,> 100,> 100,> 100,> 100,≥ 500,> 500,> 500,
CC(=O)OC(C)(CF)Cc1cc(O)nc(O)n1 (centres undefined),> 100,> 100,> 100,> 100,> 100,> 100,> 200,> 200,> 200,> 200,> 200,> 200,> 200,> 200,> 200,> 200,> 200,> 200,> 200,
COc1nc(CC(C)(O)c2ccc(F)cc2)c(C)c(OC)n1 (centres undefined),45,20,80,45,> 100,> 100,> 200,> 200,> 200,> 200,> 40,43,35,65,≥ 100,38,195,144,136,
CC(=O)OC(C)(Cc1cc(O)nc(O)n1)Cc1ccccc1F (centres undefined),> 100,> 100,> 100,> 100,> 100,> 100,> 124,> 124,> 124,> 124,> 200,> 200,> 200,> 200,> 200,> 200,> 200,> 200,> 200,
